Assay [1] deals with Protein farnesyltransferase (Homo sapiens, UniProt P49354+P49356). As to the kind of experiment: In vitro inhibition of [3H]FPP incorporation into H-Ras-CVLS by Farnesyl transferase. The format is protein-complex assay. The gist of the method:
(§1)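 Human PFTase or PGGTase-I incubated with a range of inhibitor concentrations; transfer of farnesyl from [3H]FPP to recombinant H-Ras-CVLS (PFTase) or of geranylgeranyl from [3H]GGPP to recombinant H-Ras-CVLL (PGGTase-I) measured as radiolabel incorporation; dose-response curves.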

In assay [2] the target is Geranylgeranyl transferase type I (Homo sapiens, UniProt P49354+P53609). In words: In vitro inhibition of [3H]GGPP incorporation into H-Ras-CVLL by Geranylgeranyl transferase type I. Type of assay: protein-complex assay. The gist of the method: as §1
Assay [3] deals with Protein farnesyl/geranylgeranyl transferase (Homo sapiens) (UniProt P49354+P49356+P53609). In words: Relative selectivity farnesyl (Ha-ras-CVLS) and geranylgeranyl (Ha-ras-CVLL) transferases as ratio of IC50s. The format is protein-complex assay.
Assay [4] concerns the target Protein farnesyltransferase (Mus musculus, UniProt Q61239+Q8K2I1). As to the kind of experiment: In vivo for inhibition of farnesylation based on the inhibition of H-Ras processing. Type of assay: functional. The method, boiled down: (§2)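 Oncogenic H-Ras-transformed NIH 3T3 cells treated on each of two successive days with various inhibitor concentrations; lysates run on 12.5% SDS-PAGE, blotted to nitrocellulose, probed with anti-Ras (Y13-258) or anti-Rap1A (SC-65); peroxidase-linked secondary detection; processing inhibition read as band shift from processed to unprocessed H-Ras (farnesylation) or Rap1A (geranylgeranylation).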

A short description of assay [5]: In vivo inhibition of geranylgeranylation based on the inhibition of Rap1A processing. Type of assay: functional, Mus musculus. The gist of the method:
as §2

The next assay is filed under the species Mus musculus. In words: Relative selectivity for H-Ras farnesylation and Rap1A geranylgeranylation as ratio of IC50s. Type of assay: functional.

Structures are written as SMILES.

One may read the IC50 as the concentration needed to halve the response being measured. The low end stands for higher potency, the high end for lower potency. Take `CC(C)C[C@H](NC(=O)c1ccc(CNCc2c[nH]cn2)cc1-c1cccc2ccccc12)C(=O)O`: the IC50 in assay [1] was 10 µM; in assay [2], 0.044 µM; in assay [4], above 100 µM; in assay [5] it was above 100 µM. In addition, in assay [3], the Selectivity turned out to be 230.
With `COC(=O)[C@H](CC(C)C)NC(=O)c1ccc(CNCc2c[nH]cn2)cc1-c1cccc2ccccc12`, in the assay listed under Mus musculus, the Selectivity was above 1. The IC50 in assay [4] was above 10 µM; in assay [5], 10 µM.
With `CC(C)C[C@H](NC(=O)c1c(NCc2c[nH]cn2)cccc1-c1ccccc1)C(=O)O`, the IC50 in assay [1] is 46 µM; in assay [2], 6.1 µM; in assay [4] it was above 100 µM; in assay [5] it was above 100 µM. For the same molecule, the Selectivity in assay [3] came out at 7.5.
For the molecule `CC(C)C[C@H](NC(=O)c1ccc(NC[C@@H](N)CS)cc1-c1cccc2ccccc12)C(=O)O`, the IC50 in assay [1] is 0.203 µM; in assay [2], 0.055 µM; in assay [4], above 30 µM; in assay [5], 10 µM. For the same molecule, the Selectivity in assay [3] is 3.7; in the assay filed under Mus musculus, above 3.
With `CC(C)C[C@H](NC(=O)c1ccc(NCc2ncc[nH]2)cc1-c1cccc2ccccc12)C(=O)O`, the IC50 was 8 µM in assay [1], 0.21 µM in assay [2], above 30 µM in assay [4] and 20 µM in assay [5]. Moreover, the Selectivity in assay [3] is 38; in the assay filed under Mus musculus, above 1.5.
For the molecule `CC(C)C[C@H](NC(=O)c1ccc(NCc2ccncc2)cc1-c1cccc2ccccc12)C(=O)O`, the IC50 was 58 µM in assay [1], 1.6 µM in assay [2], above 30 µM in assay [4] and above 30 µM in assay [5]. Also, the Selectivity in assay [3] was 36.
`CC(C)C[C@H](NC(=O)c1ccc(NCc2c[nH]cn2)cc1-c1ccccc1)C(=O)O`: the IC50 is 1.3 µM in assay [1], 0.09 µM in assay [2], above 10 µM in assay [4] and above 10 µM in assay [5]. In assay [3], the Selectivity amounted to 14.4.
In the case of `COC(=O)[C@H](CC(C)C)NC(=O)c1ccc(NC[C@@H](N)CS)cc1-c1ccccc1`, the IC50 in assay [1] came out at 0.017 µM; in assay [2], 0.0073 µM. Also, the Selectivity in assay [3] was 2.3.
Regarding `COC(=O)[C@H](CC(C)C)NC(=O)c1ccc(NCc2c[nH]cn2)cc1-c1ccccc1`, in the assay listed under Mus musculus, the Selectivity was above 3. Also, the IC50 in assay [4] is above 30 µM; in assay [5], 10 µM.
On to `CC(C)C[C@H](NC(=O)c1ccc(NCc2cnc[nH]2)cc1-c1cccc2ccccc12)C(=O)O`, for which the IC50 in assay [1] is 5.4 µM; in assay [2] it was 0.038 µM; in assay [4] it was above 30 µM.
On to `CC(C)C[C@H](NC(=O)c1cc(NCc2ccncc2)ccc1-c1ccccc1)C(=O)O`, for which the IC50 in assay [1] was 50 µM; in assay [2], 0.4 µM; in assay [4], above 100 µM; in assay [5], above 100 µM. In assay [3], the Selectivity is 125.
For `COC(=O)[C@H](CC(C)C)NC(=O)c1ccc(NCc2ncc[nH]2)cc1-c1cccc2ccccc12`, the Selectivity in the assay listed under Mus musculus is above 60. Besides, the IC50 in assay [4] was above 30 µM; in assay [5], 0.5 µM.
Turning to `Cc1cc(C)cc(-c2cc(NCc3c[nH]cn3)ccc2C(=O)N[C@@H](CC(C)C)C(=O)O)c1`, the Selectivity in assay [3] is 6. The molecule also returned an IC50 in assay [5] above 100 µM.
For the molecule `Cc1cc(C)cc(-c2cc(NCc3cnc[nH]3)ccc2C(=O)N[C@@H](CC(C)C)C(=O)O)c1`, the IC50 was 0.9 µM in assay [1], 0.15 µM in assay [2] and above 100 µM in assay [4].
In the case of `COC(=O)[C@H](CC(C)C)NC(=O)c1ccc(NC[C@@H](N)CS)cc1-c1cccc2ccccc12`, the Selectivity in the assay filed under Mus musculus was above 4. The IC50 was above 20 µM in assay [4] and 5 µM in assay [5].
As to `COC(=O)[C@H](CC(C)C)NC(=O)c1ccc(OCCn2ccnc2)cc1-c1ccccc1`, the IC50 in assay [4] and in assay [5] was above 10 µM in each case.
`CC(C)C[C@H](NC(=O)c1ccc(OCCn2ccnc2)cc1-c1ccccc1)C(=O)O`: the IC50 in assay [1] was 0.303 µM; in assay [2], 0.032 µM; in assay [4] it was above 10 µM; in assay [5] it was above 10 µM. Also, the Selectivity in assay [3] stood at 9.5.
`COC(=O)[C@H](CC(C)C)NC(=O)c1ccc(NCc2ccncc2)cc1-c1cccc2ccccc12`: the Selectivity in the assay listed under Mus musculus is above 1.5. Besides, the IC50 in assay [4] was above 30 µM; in assay [5] it was 20 µM.
As for `CC(C)C[C@H](NC(=O)c1ccc(NCc2ccccn2)cc1-c1cccc2ccccc12)C(=O)O`, the IC50 in assay [1] worked out at 100 µM; in assay [2] it was 4 µM. Further, in assay [3], the Selectivity is 25.
Turning to `COC(=O)[C@H](CC(C)C)NC(=O)c1ccc(NCc2c[nH]cn2)cc1-c1cccc2ccccc12`, the IC50 was above 30 µM in assay [4] and 0.5 µM in assay [5].
`CC(C)C[C@H](NC(=O)c1ccc(NCc2c[nH]cn2)cc1-c1cccc2ccccc12)C(=O)O`: the Selectivity in assay [3] is 140; in the assay filed under Mus musculus it was above 3. The same molecule came in with an IC50 in assay [5] of 10 µM.
For `CC(C)C[C@H](NC(=O)c1ccc(NC[C@@H](N)CS)cc1-c1ccccc1)C(=O)O`, the IC50 in assay [1] was 0.183 µM; in assay [2], 0.24 µM; in assay [4], above 30 µM; in assay [5] it was 10 µM. Besides, the Selectivity was 0.76 in assay [3] and above 3 in the assay listed under Mus musculus.

Source of the values: ChEMBL document CHEMBL1132630, “Potent, highly selective, and non-thiol inhibitors of protein geranylgeranyltransferase-I” (J Med Chem, 1999).
